# MT stabilize HCS: microtubule stabilization, imaging screen. % tubulin-high responders, % at 10 µM. AID 2205. 0.83% of 200,000 active. HeLa tubulin immunostaining HCS, 24 h; share of cells brighter than vehicle mean+2SD;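 active = plate Z-score above 3 for both tubulin-high and condensed-nucleus cell shares, with cell loss under 80%, at 10 µM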;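 note: anti alpha tubulin signal scored within the nucleus-defined area of each cell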
# Wee1 degr inh: blocks degradation of human Wee1 kinase; HeLa Luc-Wee1K328M stability, luciferase luminescence; 100% = proteasome inhibitor MG132 effect; AID 1321; P30291; 1.2% of 220,000 active; reporter increase, % at 5 µM;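 active = activation above the mean of all tested compounds plus 3 SD, set per screening run, cut at about 8.8% in these data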;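 note: cells exposed to compound for 20 h before luminescence read; 0% = DMSO alone and 100% = MG132 at 30 µM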
# Target sequence (P30291 whole entry K328M): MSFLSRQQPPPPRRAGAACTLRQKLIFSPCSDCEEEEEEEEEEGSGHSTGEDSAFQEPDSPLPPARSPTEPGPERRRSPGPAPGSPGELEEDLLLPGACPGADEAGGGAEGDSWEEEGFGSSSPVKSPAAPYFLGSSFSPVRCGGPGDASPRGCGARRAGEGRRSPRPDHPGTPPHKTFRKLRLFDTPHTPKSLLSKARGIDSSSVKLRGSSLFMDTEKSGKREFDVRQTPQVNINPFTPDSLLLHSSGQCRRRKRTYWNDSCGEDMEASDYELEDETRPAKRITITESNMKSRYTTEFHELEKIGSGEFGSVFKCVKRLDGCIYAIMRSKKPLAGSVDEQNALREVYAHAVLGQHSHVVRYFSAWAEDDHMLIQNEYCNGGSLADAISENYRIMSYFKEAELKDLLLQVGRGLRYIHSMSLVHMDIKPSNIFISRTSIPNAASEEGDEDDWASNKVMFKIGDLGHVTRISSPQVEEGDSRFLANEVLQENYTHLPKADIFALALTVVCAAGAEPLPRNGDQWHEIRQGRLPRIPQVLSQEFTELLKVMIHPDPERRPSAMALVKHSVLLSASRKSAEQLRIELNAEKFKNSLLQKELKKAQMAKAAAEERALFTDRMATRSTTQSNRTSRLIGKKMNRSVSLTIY
# Insulin prom up: MIN6 insulin promoter up-regulation | z-score at 5 µM | AID 1625 | MIN6 insulin promoter-GFP reporter, high-content imaging; active compounds read high | 0.3% of 190,000 active;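 active = z-score above 3 at 5 µM with at least 500 cells counted in the well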
# Autophagy mod: autophagy modulation, high-content screen. MEF GFP-LC3 puncta imaging; test concentration mostly 10 µM. calls only at 10 µM (by protocol). 0.98% of 190,000 active. AID 463193;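 active = percentage of spot-positive cells more than 3 SD above its plate mean, without a fluorescence outlier flag or 80% toxicity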;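 note: spot-positive cell cutoff set from DMSO-treated cells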
# b-catenin transl: beta-catenin nuclear translocation modulation; HeLa beta-catenin nuclear translocation, immunofluorescence imaging; nuclear translocation activity, % at 5 µM; 0.3% of 190,000 active; AID 1665;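 active = nuclear translocation activity above 50% at 5 µM, with a well cell count of 50 or more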;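 note: per-cell ratio of nuclear to cytoplasmic median beta-catenin stain intensity; plate controls were DMSO negative control for no effect and GSK-3 inhibitor IX positive control for full effect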
#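 test system = HeLa cells, endogenous beta-catenin | dosing = single 5 µM dose plus 0.02–20 µM confirmation series | times = compound treatment 24 h, 37°C, 5% CO2 | technique = beta-catenin immunofluorescence imaging with DAPI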
# An asterisk follows results filed as active; i = inactive; x = no result given; + = active, no number. Compounds with a hit are over-represented: about 2.9% of the library has one in this group of screens.
SMILES,MT stabilize HCS,Wee1 degr inh,Insulin prom up,Autophagy mod,b-catenin transl
Cc1ccc(S(=O)(=O)N2CCN(C(=O)CCC(=O)NCc3ccc(F)cc3)CC2)cc1,3,9.4*,-0.55,i,x
CCCN(C(=O)c1ccco1)c1nnc(-c2ccccc2C)s1,1,-2,1.8,i,0
O=C(Nc1ccc(N2CCN(C(=O)c3ccccc3)CC2)c(Cl)c1)c1ccc(Br)o1,8,0,-3,i,1
Cc1[nH]c2ccc(-c3nnc(SCC(=O)c4ccc(F)cc4)o3)cc2c1C,8,-2,0.03,i,2
COc1ccc2cc3cc(C(=O)NCCN4CCN(Cc5ccccc5)CC4)oc3nc2c1,2,-2,-0.49,+,0
CCc1cccc2c1NC(=O)C2(O)CC(=O)c1cccs1 (stereo not given),4,-1,-0.48,i,0
CCCN(Cc1cc2ccc(C)cc2[nH]c1=O)S(=O)(=O)c1ccccc1,2,-2,x,i,x
COc1cccc(N2CCN(c3ncccn3)CC2)c1,3,2,3.1*,i,0
CCOC(=O)N/N=C/c1ccc(N(CC)CC)cc1O,16*,-1,-0.02,i,32
CC1CCN(c2ncnc3c2cnn3-c2ccccc2)CC1,2,11*,0.88,i,x
COC(=O)C1=C(C)NC2=C(C(=O)CCC2)C1c1ccsc1 (stereo not given),2,-3,0.62,i,-3
Nc1ccc(-n2nncc2-c2ccc(Cl)cc2)cc1,2,2,-0.11,i,-3
NC(=O)C[n+]1ccc(/C=N/O)cc1,2,-1,0.22,+,-2
Nc1nc(SCc2ccccc2Cl)nc2nc3c(cc12)CCCC3,4,-1,-0.17,i,0
CC(C)C(=O)N1CCN(C2=NS(=O)(=O)c3ccccc32)CC1,2,-1,-0.45,i,x
Cc1nnc(NC(=O)c2oc3cc(C)c(C)cc3c2C)s1,2,0,0.55,+,x
O=C(NCC(=O)N(c1cccc(F)c1)C(C(=O)NC1CCCC1)c1cccnc1)c1cccs1 (stereo not given),2,-2,0.25,i,0
CCOC(=O)Cn1nc(C)c(NC(=O)COc2ccccc2[N+](=O)[O-])c1C,2,1,-0.22,i,-2
N#C/C(=C\Nc1ccc2cn[nH]c2c1)c1nc(-c2ccccc2)cs1,2,-4,-1.9,i,1
Cn1cccc1Cc1nnc(SCC(=O)Nc2nc3ccccc3s2)n1CCc1ccccc1,9,-3,0.57,+,2
Cc1ccc(C(=O)N[C@@H](C)CN2C3=NC[C@H](C(C)C)N3C[C@H]2Cc2ccc(O)cc2)cc1Br,1,-1,-0.36,+,-1
Nc1nccc(-c2cc(-c3ccc(Cl)cc3Cl)no2)n1,x,10*,0.14,x,-1
COc1ccccc1NC(=O)C1=C(C)Nc2ncnn2C1c1cccs1 (stereo not given),3,-2,0.11,i,-2
O=C(Nc1ccccc1C(F)(F)F)N1CCN(c2ccccn2)CC1,3,-3,0.19,i,-5
COc1ccc(N2CCc3c(C)nc4c(OC)cccc4c32)cc1,26*,5,-1.9,i,104*
SMILES,MT stabilize HCS,Wee1 degr inh,Insulin prom up,Autophagy mod,b-catenin transl
COc1ccc2[nH]c(CN3CCC(CO)(CCOc4ccccc4)CC3)c(C)c2c1,3,-5,x,+,0
COc1ccc(NS(=O)(=O)c2ccc(NC(=O)c3ccc(Br)cc3)cc2)nn1,4,-3,-0.07,i,-1
CCCc1nn(-c2cc(Cl)ccc2OC)c2c1C(=O)CC(C)(C)C2,12*,-2,-0.25,i,x
CCOc1ccc(N(CC(=O)Nc2c(C)n(C)n(-c3ccccc3)c2=O)S(=O)(=O)c2ccccc2)cc1,2,11*,-0.07,i,0
Cc1cc(Nc2nc3ccccc3nc2Cl)n(-c2ccccc2C)n1,13*,-2,-0.99,i,1
Cc1ccc(N=C/C(C(=O)C(F)(F)F)=C(\O)c2ccco2)cc1Cl,6,1,-0.56,i,4
COc1ccc(C(=O)Oc2cc(/C=N/NC(N)=S)ccc2OC)cc1,4,-2,-0.01,i,-2
O=C(Cn1cc([N+](=O)[O-])nc1[N+](=O)[O-])N1CCN(c2ccccc2)CC1,3,1,1.5,i,-2
COC(=O)Cn1nc(-c2ccc(C)cc2)c2ccccc2c1=O,6,-1,0.05,i,0
NC(=S)NC1CC2CC1C1C=CCC21 (stereo not given),x,9.5*,x,x,0
Cc1ccc(CN2CCN(C3CCOCC3)CC2CCO)cc1 (stereo not given),3,-1,2,i,-2
Cc1ccc2nc(-c3ccc(NC(=O)Cc4cccs4)cc3)[nH]c2c1,3,10*,0.28,i,-1
CC1(C)CC(=O)C=C(NCc2cccnc2)C1,3,9.3*,1.5,i,-3
COc1ccc(Cl)cc1NC(=O)Cn1c(NCCO)nc2ccccc21,5,-1,-1.1,i,1
Cc1ccc(COc2ccc(C)nc2[N+](=O)[O-])cc1,x,8.8*,-0.04,x,-1
O=C(CCCc1nc(-c2ccccc2Cl)no1)NC1CCCCC1,4,-2,-0.27,+,1
COc1ccc(OC)c(C2CC(=O)c3c([nH]c(C(=O)OCC4CCCO4)c3C)C2)c1 (stereo not given),31*,-1,-0.67,x,-2
Cc1cc2ccccn2c1C(=O)c1ccc([N+](=O)[O-])o1,6,0,0.05,+,-3
C/C(=N\NC(=O)c1cc(C(C)(C)C)[nH]n1)C12CC3CC(CC(C3)C1)C2,2,-3,x,+,0
CCNCC(=O)Nc1ccc(N2CCOCC2)cc1,4,1,0.39,+,-2
CCCOc1ccc(/C(O)=C2/C(=O)C(=O)N(CCCn3ccnc3)C2c2ccc(C)o2)cc1 (stereo not given),x,9.7*,-0.02,x,0
COC(=O)c1ccc(OC(=O)C23CCC(C)(C(=O)O2)C3(C)C)cc1 (stereo not given),4,-4,-0.67,i,0
Cc1cc(C)c(C(=O)C2OC(=O)C(C)(C)C(=O)C2(C)C)c(C)c1 (stereo not given),2,0,x,i,-15
N#CC1=C(N)Oc2cc(N)ccc2C1c1cccnc1 (stereo not given),24*,-3,0.47,i,0
O=C(NCc1cccnc1)c1cccc(F)c1,3,0,-0.46,+,1
CC1=C(C(=O)Nc2ccccn2)C(c2ccc(Cl)cc2)NC(=S)N1 (stereo not given),5,9.9*,0.39,i,1
CC(=O)c1ccc(-n2nncc2-c2ccc([N+](=O)[O-])cc2)cc1,6,7,0.54,i,4
Cc1ccc(OCC(=O)Nc2ccc([N+](=O)[O-])cc2)cc1,2,-2,0.23,i,-4

# Compound activity: PubChem BioAssay, several laboratories
